The results in this text go back to ChEMBL document CHEMBL4011648, “Adamantyl Antiestrogens with Novel Side Chains Reveal a Spectrum of Activities in Suppressing Estrogen Receptor Mediated Activities in Breast Cancer Cells” (J Med Chem, 2017).

The subject of one assay is MDA-MB-231. Kind of assay: Antiproliferative activity against ERalpha-negative human MDA-MB-231 cells at 3 uM after 6 days by WST-1 assay. It counts as functional, cell-based. In outline: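 ERα-negative MDA-MB-231 breast cancer cells screened for proliferation with compound at 3 μM; WST-1 read-out at 450 nm after 6 days, relative to vehicle.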
The target of assay [1] is T1, Estrogen receptor (Homo sapiens) (UniProt P03372).
T1 sequence (whole entry): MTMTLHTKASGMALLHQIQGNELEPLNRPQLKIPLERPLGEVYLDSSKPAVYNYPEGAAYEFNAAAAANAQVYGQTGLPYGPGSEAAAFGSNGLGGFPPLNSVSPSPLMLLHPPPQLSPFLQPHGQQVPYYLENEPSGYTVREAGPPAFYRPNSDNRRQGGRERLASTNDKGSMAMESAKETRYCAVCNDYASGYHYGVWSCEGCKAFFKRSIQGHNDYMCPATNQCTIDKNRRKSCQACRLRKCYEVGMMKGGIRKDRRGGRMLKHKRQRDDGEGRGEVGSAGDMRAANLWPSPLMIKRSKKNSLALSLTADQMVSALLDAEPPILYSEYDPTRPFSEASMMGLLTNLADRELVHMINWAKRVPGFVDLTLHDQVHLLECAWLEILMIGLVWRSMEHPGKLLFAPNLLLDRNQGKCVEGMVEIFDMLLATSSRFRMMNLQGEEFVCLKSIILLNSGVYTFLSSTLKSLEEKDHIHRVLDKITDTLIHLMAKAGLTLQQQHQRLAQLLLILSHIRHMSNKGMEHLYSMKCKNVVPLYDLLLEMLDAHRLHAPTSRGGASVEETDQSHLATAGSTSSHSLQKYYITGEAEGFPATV
The assay can be described thus: Downregulation of ER-alpha levels in ER-positive human MCF-7 cells at 3 uM after 24 hrs by in-cell Western assay.

Assay [2] has as its target T2, Estrogen receptor (Homo sapiens, UniProt P03372).
T2 sequence (P03372 whole entry): T1 sequence (whole entry)
Kind of assay: Displacement of [3H]estradiol from full-length human ERalpha receptor by scintillation counting.

Assay [3] deals with T1, Estrogen receptor (Homo sapiens). The assay can be described thus: Displacement of [3H]estradiol from full-length human ERalpha receptor by scintillation counting relative to estradiol.
For assay [4], the system named is MCF7. Kind of assay: Antiproliferative activity against ER-positive human MCF7 cells at 3 uM after 6 days by WST-1 assay. It is filed as functional. In outline:
(§1)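 MCF-7 cells (ATCC), 6-day compound exposure; viability by WST-1 absorbance at 450 nm, expressed relative to vehicle-treated controls. Run in triplicate; 3 μM single-concentration screen values are averages of two to three independent experiments. Dose-response curves give IC50.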

Assay [5] deals with MCF7. The assay can be described thus: Antiproliferative activity against ER-positive human MCF7 cells after 6 days by WST-1 assay. The following applies: MCF7, 144 h. It is filed as functional, cell-based. The method, boiled down:
as §1

The target of assay [6] is T2, Estrogen receptor. Kind of assay: Downregulation of human ERalpha in human MCF-7 cells after 24 hrs by in-cell Western immunoassay method. It counts as cell-based. In outline:
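MCF-7 cells at 3000 cells/well treated 24 h (3 μM screen or dose-response); formaldehyde-fixed, Triton-permeabilized, stained with rabbit HC-20 anti-ERα overnight at 4 °C, IR secondary plus Cell Tag 700 normalization; in-cell Western imaging, ERα relative to vehicle, average of at least three independent experiments.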

Each structure is given as a SMILES string. Active and inactive are the calls of the source. The rule behind the calls is not given here.

Regarding `N#C/C=C/c1ccc(C(=C2C3CC4CC(C3)CC2C4)c2ccc(O)cc2)cc1`, the result in the assay with MDA-MB-231 and with MCF7 [4] was inactive. In assay [1], the outcome was Active. At Estrogen receptor [2], this molecule came in with a Ki of 1.4 nM. Besides, the RBA in assay [3] is 14%.

For `CCCNS(=O)(=O)/C=C/c1ccc(C(=C2C3CC4CC(C3)CC2C4)c2ccc(O)cc2)cc1`, the result with MDA-MB-231 was inactive. Moreover, the outcome (in assay [1]; in the assay on MCF7 [4]) was Active. The molecule further gave a Ki at Estrogen receptor [2] of 0.38 nM. In assay [3], the RBA came to 52%.

With `CCC(=C(c1ccc(O)cc1)c1ccc(/C=C/C(=O)O)cc1)c1ccccc1`, the result in the assay on MDA-MB-231 was inactive.

`COC(=O)/C=C/c1ccc(C(=C2C3CC4CC(C3)CC2C4)c2ccc(O)cc2)cc1`: the result (in the assay on MDA-MB-231; in assay [1]) was inactive. The same molecule showed an RBA in assay [3] of 46%.

Turning to `O=C(/C=C/c1ccc(C(=C2C3CC4CC(C3)CC2C4)c2ccc(O)cc2)cc1)OCCCCO`, in the assay on MDA-MB-231, the outcome was inactive. Besides, the outcome in assay [1] was Active. This molecule also came in with a Ki on Estrogen receptor [2] of 0.45 nM. This molecule also showed an RBA in assay [3] of 44%.

For the molecule `CN(C)CCNC(=O)/C=C/c1ccc(C(=C2C3CC4CC(C3)CC2C4)c2ccc(O)cc2)cc1`, the result in the assay with MDA-MB-231 was inactive. In addition, at Estrogen receptor [2], the affinity, expressed as Ki, was 0.35 nM. The RBA in assay [3] came out at 57%.

Take `O=C(/C=C/c1ccc(C(=C2C3CC4CC(C3)CC2C4)c2ccc(O)cc2)cc1)OCCCO`: the outcome (in the assay with MDA-MB-231; in assay [1]) was inactive. Further, the RBA in assay [3] was determined as 28%.

Take `CCCCN(C)C(=O)/C=C/c1ccc(C(=C2C3CC4CC(C3)CC2C4)c2ccc(O)cc2)cc1`: the outcome (in the assay with MDA-MB-231; in assay [1]; in the assay with MCF7 [4]) was inactive. The molecule also returned an RBA in assay [3] of 28%.

On to `O=C(/C=C/c1ccc(C(=C2C3CC4CC(C3)CC2C4)c2ccc(O)cc2)cc1)NCCO`, for which the results for the IC50 in the assay with MCF7 [5] and against Estrogen receptor [6] were 2.4 nM and 5.6 nM, respectively. The outcome with MDA-MB-231 was inactive. In assay [1], the outcome was Active. Also, at Estrogen receptor [2], the Ki was 0.18 nM. In assay [3], this molecule returned an RBA of 109%. The Activity with MCF7 [4] was determined as 24%.

Regarding `NC(=O)/C=C/c1ccc(C(=C2C3CC4CC(C3)CC2C4)c2ccc(O)cc2)cc1`, the outcome (in the assay with MDA-MB-231; in assay [1]) was inactive. This molecule came in with a Ki on Estrogen receptor [2] of 0.27 nM. In addition, the RBA in assay [3] is 71%.

Take `O=C(/C=C/c1ccc(C(=C2C3CC4CC(C3)CC2C4)c2ccc(O)cc2)cc1)NCC(F)(F)F`: the outcome (in the assay on MDA-MB-231; in assay [1]) was inactive. On Estrogen receptor [2], this molecule showed an inhibitory constant (Ki) of 1.33 nM. The RBA in assay [3] worked out at 15%.

On to `O=C(/C=C/c1ccc(C(=C2C3CC4CC(C3)CC2C4)c2ccc(O)cc2)cc1)NCCCCCO`, for which the result in the assay with MDA-MB-231 was inactive. This molecule also showed a Ki on Estrogen receptor [2] of 0.65 nM. Besides, the RBA in assay [3] was 31%. Besides, the outcome in the assay on MCF7 [4] was Active.

As for `NCCCCNC(=O)/C=C/c1ccc(C(=C2C3CC4CC(C3)CC2C4)c2ccc(O)cc2)cc1`, in the assay on MDA-MB-231, the outcome was inactive. The result in assay [1] was Active.

On to `O=C(/C=C/c1ccc(C(=C2C3CC4CC(C3)CC2C4)c2ccc(O)cc2)cc1)NCCCCO`, for which the outcome in the assay on MDA-MB-231 was inactive. The affinity on Estrogen receptor [2] corresponds to a Ki of 0.36 nM. This molecule returned an RBA in assay [3] of 56%. The result with MCF7 [4] was Active.

For `CCCNC(=O)/C=C/c1ccc(C(=C2C3CC4CC(C3)CC2C4)c2ccc(O)cc2)cc1`, in the assay with MDA-MB-231, the result was inactive. The same molecule had a Ki at Estrogen receptor [2] of 1.1 nM. Also, the RBA in assay [3] came to 18%. Moreover, the result in the assay with MCF7 [4] was Active.

For `CCCCOC(=O)/C=C/c1ccc(C(=C2C3CC4CC(C3)CC2C4)c2ccc(O)cc2)cc1`, in the assay with MDA-MB-231, the outcome was inactive. Besides, the result in assay [1] was Active. The same molecule registered a Ki on Estrogen receptor [2] of 1.8 nM. The RBA in assay [3] worked out at 11%. For the same molecule, the Activity with MCF7 [4] was determined as 40%.

As for `CC(C)CCCCCOC(=O)/C=C/c1ccc(C(=C2C3CC4CC(C3)CC2C4)c2ccc(O)cc2)cc1`, in the assay on MDA-MB-231, the result was inactive. Also, in assay [1], the outcome was Active. This molecule had a Ki at Estrogen receptor [2] of 7.1 nM. In assay [3], this molecule returned an RBA of 2.8%.

Consider `CN(CCO)C(=O)/C=C/c1ccc(C(=C2C3CC4CC(C3)CC2C4)c2ccc(O)cc2)cc1`, for which, in the assay on MDA-MB-231, the outcome was inactive.

As for `NCCCNC(=O)/C=C/c1ccc(C(=C2C3CC4CC(C3)CC2C4)c2ccc(O)cc2)cc1`, in the assay on MDA-MB-231, the outcome was inactive. The outcome (in assay [1]; in the assay with MCF7 [4]) was Active. For the same molecule, in assay [3], the RBA is 54%.

For `O=C(/C=C/c1ccc(C(=C2C3CC4CC(C3)CC2C4)c2ccc(O)cc2)cc1)N(CCO)CCO`, in the assay with MDA-MB-231, the result was inactive. Besides, on Estrogen receptor [2], the inhibitory constant (Ki) was found to be 0.13 nM. This molecule also gave an RBA in assay [3] of 115%.

On to `CCCCNC(=O)/C=C/c1ccc(C(=C2C3CC4CC(C3)CC2C4)c2ccc(O)cc2)cc1`, for which the outcome with MDA-MB-231 was inactive. Besides, the result (in assay [1]; in the assay with MCF7 [4]) was Active. Besides, the RBA in assay [3] is 28%.

In the case of `CCOC(=O)/C=C/c1ccc(C(=C2C3CC4CC(C3)CC2C4)c2ccc(O)cc2)cc1`, the result (in the assay on MDA-MB-231; in assay [1]) was inactive. The molecule also displayed a Ki on Estrogen receptor [2] of 3.3 nM. The molecule further returned an RBA in assay [3] of 13%.

As for `NCCNC(=O)/C=C/c1ccc(C(=C2C3CC4CC(C3)CC2C4)c2ccc(O)cc2)cc1`, the outcome in the assay with MDA-MB-231 was inactive. In addition, the outcome (in assay [1]; with MCF7 [4]) was Active. The Ki on Estrogen receptor [2] stood at 0.57 nM. This molecule yielded an RBA in assay [3] of 35%.

With `CCCCCNC(=O)/C=C/c1ccc(C(=C2C3CC4CC(C3)CC2C4)c2ccc(O)cc2)cc1`, in the assay on MDA-MB-231, the outcome was inactive. On Estrogen receptor [2], this molecule had an inhibition constant (Ki) of 0.74 nM. Moreover, the RBA in assay [3] is 27%. For the same molecule, the result in the assay with MCF7 [4] was Active.

On to `CCCCCC(=O)/C=C/c1ccc(C(=C2C3CC4CC(C3)CC2C4)c2ccc(O)cc2)cc1`, for which the result in the assay with MDA-MB-231 was inactive. On Estrogen receptor [2], the Ki worked out at 1.7 nM. The same molecule yielded an RBA in assay [3] of 12%.

Take `O=C(/C=C/c1ccc(C(=C2C3CC4CC(C3)CC2C4)c2ccc(O)cc2)cc1)OCCO`: the outcome (in the assay with MDA-MB-231; in assay [1]) was inactive. For the same molecule, in assay [3], the RBA was 54%.
